From PubChem BioAssay
This is a sample that favours compounds with a hit; in the whole collection about 2.1% have one here.
STK33 kinase inh: inhibitors of human STK33 kinase; Q9BYT3; purified STK33, MBP phosphorylation, ADP-Glo luminescence; inhibition, % at 10 µM; 320,000 tested, 0.073% active;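 active means inhibition at or above 25%, using the most active replicate where run in duplicate; inactive means inhibition below 25%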
MEKK2wt PB1 HTS: raises or lowers MEK5 binding to wildtype human MEKK2 PB1 domain; Q9Y2U5; bead flow cytometry, Alexa488-MEK5 binding to MEKK2 WT; actives lie on both sides; binding response (% of control), % at 10 µM; 290,000 tested, 1.1% active; AID 1531; in the data active means binding response below about 67% or above about 130%
GSK3B inh: inhibitors of human GSK3beta kinase; P49841; GST-GSK3beta kinase, ADP-Glo luminescence, 60 min; hits give low values; activity score (negative = inhibition), % at 10 µM; 300,000 tested, 0.038% active;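 active means more than half of replicate wells score below -50%, meaning over 50% inhibition versus plate controls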;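 further: 0% = median DMSO wells and -100% = median GW8510 positive control wells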
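Assay system: GST-fused GSK3beta enzyme, cell-free / Medium: Tris pH 7.5 buffer with MgCl2, DTT, BSA, heparin / Also added: peptide substrate plus 25 µM ATP (final) / Compound: 10 µM single point / Timing: kinase reaction with compound 60 min at room temperature / Detection: ADP-Glo luminescence / Benchmarks: DMSO neutral wells and GW8510 at 20 µM as positive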
GSK3 alpha inh: blocks human GSK-3 alpha kinase; P49840; ADP-Glo luminescence, 60 min; inhibition, % at 10 µM; 320,000 tested, 0.1% active;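 active means more than half of replicates show inhibition above 20%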;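 further: GST-tagged GSK-3 alpha with peptide substrate and 25 µM ATP; 0% = DMSO neutral wells and 100% = GW8510 positive control wells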
MEKK2 mut-MEK5: signal of MEK5 binding to mutant human MEKK2 PB1 domain | bead flow cytometry, Alexa488-MEK5 binding to MEKK2 mutant | 290,000 tested, 0.35% active | percent response, % at 10 µM; in the data active means percent response above about 24%, passing the limit was not always enough
MEKK3 PB1 HTS: modulators (inhibitors or enhancers) of MEK5 binding to human MEKK3 PB1 domain; AID 1529; Q99759; 290,000 tested, 1.4% active; binding response (% of control), % at 10 µM; bead-based flow cytometry, Alexa488-MEK5 binding to MEKK3; actives lie on both sides; 0 = blocked by unlabeled MEK5, 100 = vehicle;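 active means binding response more than 3 SD above or below the average of its plate-row segment, actives on both sides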;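 further: Alexa488 bead fluorescence after subtracting the streptavidin-only scavenger bead signal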
Target sequence (Q99759 whole entry, looked up, the tested form may be a part): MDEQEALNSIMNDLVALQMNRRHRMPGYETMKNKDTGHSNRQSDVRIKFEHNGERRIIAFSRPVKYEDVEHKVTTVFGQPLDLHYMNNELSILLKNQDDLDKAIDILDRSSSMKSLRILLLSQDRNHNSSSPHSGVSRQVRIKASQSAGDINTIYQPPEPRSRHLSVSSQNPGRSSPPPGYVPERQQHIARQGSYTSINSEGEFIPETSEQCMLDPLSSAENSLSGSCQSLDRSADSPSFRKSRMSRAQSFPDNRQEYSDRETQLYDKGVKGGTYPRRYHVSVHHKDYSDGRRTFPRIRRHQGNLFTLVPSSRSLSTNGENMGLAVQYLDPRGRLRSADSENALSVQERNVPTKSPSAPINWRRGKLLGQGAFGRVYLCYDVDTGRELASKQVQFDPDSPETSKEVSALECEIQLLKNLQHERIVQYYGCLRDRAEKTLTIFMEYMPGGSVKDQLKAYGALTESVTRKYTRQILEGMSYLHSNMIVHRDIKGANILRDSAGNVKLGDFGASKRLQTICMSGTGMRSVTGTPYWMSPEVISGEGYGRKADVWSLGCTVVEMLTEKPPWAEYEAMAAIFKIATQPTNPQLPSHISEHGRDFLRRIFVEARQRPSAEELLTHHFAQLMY
MEKK2wt confirm: raises or lowers MEK5 binding to wildtype human MEKK2, retest; shares compounds with MEKK3 PB1 HTS; bead flow cytometry, Alexa488-MEK5 binding to MEKK2 WT; actives lie on both sides; binding response (% of control), % at 10 µM; 5,900 tested, 2.4% active; AID 1892; in the data active means binding response below about 16% or above about 210%; inactive means in between
MEKK2mut-MEK5: signal of MEK5 binding to mutant human MEKK2, retest | AID 1893 | percent response, % at 10 µM | bead flow cytometry, Alexa488-MEK5 binding to MEKK2 mutant | shares compounds with MEKK3 PB1 HTS | 5,900 tested, 2% active; in the data active means percent response mostly above about 71%, no sharp cut-off; inactive means mostly below about 38%;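 further: higher means compound restores mutant binding toward wildtype level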
MEKK3 confirm: MEKK3-MEK5 PB1 inhibition, single concentration confirmation; shares compounds with MEKK3 PB1 HTS; bead flow cytometry, Alexa488-MEK5 binding to MEKK3; hits give low values; binding response (% of control), % at 10 µM; 5,900 tested, 1.8% active;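 active means binding response below 72% of control, or above a set upper limit, though filed actives all read lower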;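 further: 100% = DMSO only wells and 0% = binding blocked by excess unlabeled MEK5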
* hit, by the source's call; [ ] = remark or other dose.

Results for Cc1cc(SCC(=O)OCC(=O)N(C)c2ccccc2)nc2ccccc12 ?
STK33 kinase inh: 0; GSK3B inh: 2; GSK3 alpha inh: -2

How did COC(=O)C1=C(C)N(Cc2ccccc2)C(=NCc2ccccc2)N[C@H]1c1cccc(F)c1 do in these assays?
STK33 kinase inh: 1; MEKK2wt PB1 HTS: 137*; GSK3B inh: -4; GSK3 alpha inh: 6; MEKK2 mut-MEK5: 35*; MEKK3 PB1 HTS: 109; MEKK2wt confirm: 132; MEKK2mut-MEK5: 27; MEKK3 confirm: 106

What do the screens show for `CN(C1CCCCC1)S(=O)(=O)c1ccc(S(=O)(=O)N2CCN(C(=O)c3ccccc3F)CC2)cc1`?
STK33 kinase inh: -3; MEKK2wt PB1 HTS: 133; GSK3B inh: 2; GSK3 alpha inh: -1; MEKK2 mut-MEK5: 9; MEKK3 PB1 HTS: 144*; MEKK2wt confirm: 106; MEKK2mut-MEK5: 4; MEKK3 confirm: 106

What do the screens show for `Cc1cccc(-n2ccnc2CN2CCN(C(C)C)C(CCO)C2)c1` (stereo not given)?
STK33 kinase inh: 0; MEKK2wt PB1 HTS: 97; GSK3B inh: -5; GSK3 alpha inh: -1; MEKK2 mut-MEK5: -2; MEKK3 PB1 HTS: 94

What do the screens show for `CCCC(=O)Nc1c(C)n[nH]c1C`?
STK33 kinase inh: 1; MEKK2wt PB1 HTS: 99; GSK3B inh: -1; GSK3 alpha inh: -1; MEKK2 mut-MEK5: 0; MEKK3 PB1 HTS: 95

Results for CCN(CC)C(C(=O)Nc1ccc(C(C)C)cc1)c1ccc2c(c1)OCO2 (stereo not given) ?
STK33 kinase inh: 1; MEKK2wt PB1 HTS: 134*; GSK3B inh: 0; GSK3 alpha inh: -4; MEKK2 mut-MEK5: 15; MEKK3 PB1 HTS: 118; MEKK2wt confirm: 117; MEKK2mut-MEK5: 6; MEKK3 confirm: 101

What do the screens show for `Cc1ccc(CNC(=O)c2ccc3nc4[nH]c5ccccc5c4nc3c2)cc1`?
MEKK2wt PB1 HTS: 97; GSK3B inh: 3; MEKK2 mut-MEK5: -1; MEKK3 PB1 HTS: 72*[inhibitor]; MEKK2wt confirm: 91; MEKK2mut-MEK5: -3; MEKK3 confirm: 97

How did N#Cc1sc(NCc2ccccn2)nc1Cl do in these assays?
STK33 kinase inh: -1; MEKK2wt PB1 HTS: 96; GSK3B inh: 2; GSK3 alpha inh: 2; MEKK2 mut-MEK5: 1; MEKK3 PB1 HTS: 95

How did O=C(NCc1nc2ncc(Br)cc2[nH]1)c1ccccc1 do in these assays?
STK33 kinase inh: -1; MEKK2wt PB1 HTS: 0.0*[inhibitor]; GSK3B inh: 5; GSK3 alpha inh: 3; MEKK2 mut-MEK5: -15; MEKK3 PB1 HTS: 0.0*[inhibitor]; MEKK2wt confirm: 90; MEKK2mut-MEK5: -4; MEKK3 confirm: 95

How did CC(=O)Nc1ccc(Nc2cc(N3CCOCC3)c3nonc3c2[N+](=O)[O-])cc1 do in these assays?
STK33 kinase inh: 0; MEKK2wt PB1 HTS: 49; GSK3B inh: 2; GSK3 alpha inh: 14; MEKK2 mut-MEK5: -17; MEKK3 PB1 HTS: 45*[inhibitor]; MEKK2wt confirm: 101; MEKK2mut-MEK5: -1; MEKK3 confirm: 103

What do the screens show for `CCC(C)NC(=O)Cc1cn(C)c2ccccc12` (stereo not given)?
STK33 kinase inh: 0; MEKK2wt PB1 HTS: 3.0*[inhibitor]; GSK3B inh: 4; GSK3 alpha inh: 0; MEKK2 mut-MEK5: -14; MEKK3 PB1 HTS: 3.0*[inhibitor]; MEKK2wt confirm: 102; MEKK2mut-MEK5: -12; MEKK3 confirm: 96

Results for Cc1cc(-c2nnc(SCC(=O)Nc3ccccc3Cl)n2C)no1 ?
STK33 kinase inh: -2; MEKK2wt PB1 HTS: 112; GSK3B inh: 2; GSK3 alpha inh: -1; MEKK2 mut-MEK5: 3; MEKK3 PB1 HTS: 104

What do the screens show for `CCn1ncc(S(=O)(=O)N2CCN(c3cccc(OC)c3)CC2)c1C`?
STK33 kinase inh: -4; MEKK2wt PB1 HTS: 107; GSK3B inh: -6; GSK3 alpha inh: 1; MEKK2 mut-MEK5: 7; MEKK3 PB1 HTS: 103

How did CC(=O)Oc1ccc(C2=NN(c3ccccc3)C(c3ccccc3)C2)cc1 (stereo not given) do in these assays?
STK33 kinase inh: -1; MEKK2wt PB1 HTS: 103; GSK3B inh: 2; GSK3 alpha inh: -1; MEKK2 mut-MEK5: 4; MEKK3 PB1 HTS: 102

What do the screens show for `C(#Cc1ccccc1)C[N+]1(CC#Cc2cccc3ccccc23)CCOCC1`?
MEKK2wt PB1 HTS: 154*; GSK3B inh: -3; MEKK2 mut-MEK5: 1; MEKK3 PB1 HTS: 103; MEKK2wt confirm: 145; MEKK2mut-MEK5: 24; MEKK3 confirm: 104

How did COc1cc2nc(N3CCNCC3)nc(N)c2cc1OC do in these assays?
STK33 kinase inh: 2; MEKK2wt PB1 HTS: 106; GSK3B inh: -7; GSK3 alpha inh: -1; MEKK2 mut-MEK5: -3; MEKK3 PB1 HTS: 99

How did COc1cc(O)c(C(CCN2CCOCC2)c2ccc3c(c2)OCO3)c(OC)c1 (stereo not given) do in these assays?
STK33 kinase inh: 0; MEKK2wt PB1 HTS: 90; GSK3B inh: 0; MEKK2 mut-MEK5: 1; MEKK3 PB1 HTS: 92

How did Cn1c(C(=O)NCCCN2CCCCCC2)cc2c(=O)n(C)c3ccccc3c21 do in these assays?
STK33 kinase inh: -1; MEKK2wt PB1 HTS: 107; MEKK2 mut-MEK5: 6; MEKK3 PB1 HTS: 95

What do the screens show for `CN1CCN(C(=O)C23CCC(C)(C(=O)C2Br)C3(C)C)CC1` (stereo not given)?
STK33 kinase inh: -1; MEKK2wt PB1 HTS: 122; GSK3B inh: -4; GSK3 alpha inh: -2; MEKK2 mut-MEK5: 30; MEKK3 PB1 HTS: 135*; MEKK2wt confirm: 98; MEKK2mut-MEK5: -3; MEKK3 confirm: 100

How did O=c1c(/C=N\NS(=O)(=O)c2ccccc2)coc2ccc(Cl)cc12 do in these assays?
STK33 kinase inh: 3; MEKK2wt PB1 HTS: 99; GSK3B inh: 1; GSK3 alpha inh: 4; MEKK2 mut-MEK5: 2; MEKK3 PB1 HTS: 102
